According to ChEMBL document CHEMBL4819017 (Eur J Med Chem, 2021):
pEC50, pIC50, pKi: −log10 of the molar value.

What was measured:
[1] = Metabolic stability in rat liver microsomes assessed as parent compound remaining in presence of NADPH regenerating system at 0.5 uM measured after 15 mins by LC-MS/MS analysis; assay type: ADME, Microsome; conditions: read-out: Stabilty
In short: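 Human, mouse or rat liver microsomes at 0.5 mg/ml protein with compound at 0.5 µM and NADPH-regenerating system, 37 °C with shaking. Control wells contain 0.1 M potassium phosphate instead of the regenerating system. Reaction stopped with acetonitrile/0.1% formic acid, centrifuged, supernatant analyzed by LC-MS/MS. Result is percent parent compound remaining.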

HCT-116 = assay: Growth inhibition of human HCT-116 cells harboring mutated p110alpha measured after 72 hrs by Cell titre Glo-luminiscence cell viability assay; assay type: functional
In short: (§1)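 Cells harvested just before confluency and seeded at 4,000 cells/well, then left 24 h before dosing. Serial dilutions from 10 mM DMSO stocks, final DMSO ≤0.5%, each concentration in duplicate.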

[2] = Tmax in BALB/c mouse at 10 mg/kg, po measured for 8 hrs; assay type: ADME, organism-based; conditions: in vivo
In short: (§2)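 Dosing in BALB-C mice intravenously or orally, with plasma sampled over 8 h. Parameters (AUC, T1/2, Cl, Vd, Cmax, Tmax) come from a noncompartmental model. Units: AUC h.ng/ml, Vd L/Kg, Cmax ng/ml, Tmax h.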

[3] = Inhibition of p110alpha E545K mutant/p85alpha (unknown origin) using PIP2:3PS lipid kinase as substrate in presence of ATP measured by ADP-Glo lipid kinase assay; design: species or system Homo sapiens
In short: (§3)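 Lipid kinase assay with PIP2:3PS substrate held at 3.25 µM. Activity normalized to no-compound control for each enzyme and fitted to a variable-slope sigmoidal dose-response curve.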

[4] = target: Phosphatidylinositol 4,5-bisphosphate 3-kinase catalytic subunit alpha isoform (Homo sapiens, UniProt P42336); assay: Inhibition of human full length p110alpha (1 to 1068 residues) expressed in baculovirus-infected Sf21 cells by ADP-Hunter Plus assay
Cytochrome P450 2C19 = Cytochrome P450 2C19 (Homo sapiens, UniProt P33261); assay: Inhibition of CYP2C19 (unknown origin) using LuciferinH-EG as substrate at 10 uM preincubated with enzyme and substrate for 5 mins followed by addition of NADPH regeneration system and measured after 60 mins by luminescence method; assay type: ADME
In short: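 P450-Glo luminescence assays with these substrates: Luciferin-ME (CYP1A2), Luciferin-PPXE (CYP3A4), Luciferin-H (CYP2C9), LuciferinH-EG (CYP2C19), Luciferin-ME-EG (CYP2D6). Compounds run in 1/3 serial dilutions from 10 µM in 0.5% DMSO with enzyme and substrate. After 5 min preincubation, NADPH regeneration reagent added; 60 min at 37 °C, then detection reagent for 30 min. Background subtracted.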

[5] = target: Phosphatidylinositol 4,5-bisphosphate 3-kinase catalytic subunit gamma isoform (Homo sapiens, UniProt P48736); assay: Inhibition of human p110gamma using PIP2 as substrate in presence of ATP measured by HTRF assay
In short: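 HTRF PI3-kinase assay with PIP2 at 10 µM. Enzyme and ATP levels (ATP at 50× KM): p110α/p85α 100 pM with 200 µM ATP; p110δ/p85α 100 pM with 200 µM ATP; p110β/p85α 500 pM with 250 µM ATP; p110γ 4 nM with 100 µM ATP. Activity normalized to no-compound control, variable-slope sigmoidal fit. Two independent experiments in duplicate.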

[6] = Half life in BALB/c mouse at 5 mg/kg, iv measured for 8 hrs; assay type: ADME, organism-based; conditions: in vivo
In short: (§4)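 BALB/c mice dosed I.V. or P.O. at the stated dose; plasma levels followed for 8 h. Parameters from noncompartmental analysis: AUC (h.ng/ml), T1/2 (h), Cl (L/h/Kg), Vd (L/Kg), Cmax (ng/ml), Tmax (h).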

[7] = target: PI3-kinase p110-alpha/p85-alpha (Homo sapiens, UniProt P42336); assay: Inhibition of human p110alpha/p85alpha using PIP2 as substrate in presence of ATP measured by HTRF assay; assay type: protein-complex assay
[8] = target: PI3-kinase p110-alpha/p85-alpha (Homo sapiens, UniProt P42336, H1047R); assay: Inhibition of p110alpha H1047R mutant/p85alpha (unknown origin) using PIP2:3PS lipid kinase as substrate in presence of ATP measured by ADP-Glo lipid kinase assay; assay type: protein-complex assay; in short: as §3
[9] = Inhibition of PI3K/mTOR in human MCF7 cells assessed as reduction of S6 phosphorylation at Ser235/236 residue measured after 3 hrs by western blot assay; assay type: cell-based; conditions: MCF7, 3 h
In short: (§5)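 MCF7 cells treated for 3 h across a dose range, washed and lysed with phosphatase and protease inhibitors. Lysates run on 10% SDS-PAGE and blotted, antibodies incubated overnight at 4 °C.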

[10] = AUC(infinity) in BALB/c mouse at 10 mg/kg, po measured for 8 hrs; assay type: ADME, organism-based; design: route oral, time 8 hrs, dose 10 mg/kg; conditions: in vivo; in short: as §4
HT-29 = assay: Growth inhibition of human HT-29 cells harboring mutated p110alpha measured after 72 hrs by Cell titre Glo-luminiscence cell viability assay; assay type: functional; in short: as §1
PI3K p110 beta/p85 alpha = PI3K p110 beta/p85 alpha (Homo sapiens, UniProt P42338); assay: Inhibition of human p110beta/p85alpha using PIP2 as substrate in presence of ATP measured by HTRF assay; assay type: protein-complex assay
Homo sapiens [11] = species on record: Homo sapiens; assay: Selectivity ratio of Ki for human p110beta/p85alpha to Ki for human p110alpha/p85alpha using PIP2 as substrate in presence of ATP
In short: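 Ki from a PI3-kinase HTRF assay run per manufacturer. Enzyme levels: p110α/p85α and p110δ/p85α 100 pM, p110β/p85α 500 pM, p110γ 4 nM. ATP at 50× KM: 200 μM (α, δ), 250 μM (β), 100 μM (γ). PIP2 10 μM. Activity normalized to no-compound control. Ratio is the isoform Ki over the α Ki.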

[12] = Inhibition of PI3K/mTOR in human MCF7 cells assessed as reduction of P70S6K phosphorylation at Thr389 residue measured after 3 hrs by western blot assay; assay type: cell-based; conditions: MCF7, 3 h; in short: as §5
[13] = Volume of distribution in BALB/c mouse at 5 mg/kg, iv measured for 8 hrs; assay type: ADME, organism-based; conditions: in vivo; in short: as §2
[14] = Clearance in BALB/c mouse at 5 mg/kg, iv measured for 8 hrs; assay type: ADME, organism-based; conditions: in vivo; in short: as §4
[15] = target: PI3-kinase p110-delta/p85-alpha (Homo sapiens, UniProt O00329); assay: Inhibition of human p110delta/p85alpha using PIP2 as substrate in presence of ATP measured by HTRF assay; assay type: protein-complex assay
[16] = Inhibition of PI3K/mTOR in human MCF7 cells assessed as reduction of AKT phosphorylation at Thr308 residue measured after 3 hrs by western blot assay; assay type: cell-based; conditions: MCF7, 3 h; in short: as §5
Homo sapiens [17] = species on record: Homo sapiens; assay: Selectivity ratio of IC50 for recombinant human GST tagged mTOR (1360 to 2549 residues) expressed in baculovirus expression system to IC50 for human full length p110alpha (1 to 1068 residues) expressed in baculovirus-infected Sf21 cells
In short: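 mTOR activity measured by LanthaScreen assay. PI3K-α activity measured by ADP Hunter Plus (ADP accumulation, fluorescence ex 544/em 580 nm), normalized to no-compound control and fitted to a sigmoid dose-response curve. IC50s are the average of two independent experiments. Ratio is mTOR IC50 over PI3K-α IC50.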

Cytochrome P450 2C19, sequence (P33261 whole entry): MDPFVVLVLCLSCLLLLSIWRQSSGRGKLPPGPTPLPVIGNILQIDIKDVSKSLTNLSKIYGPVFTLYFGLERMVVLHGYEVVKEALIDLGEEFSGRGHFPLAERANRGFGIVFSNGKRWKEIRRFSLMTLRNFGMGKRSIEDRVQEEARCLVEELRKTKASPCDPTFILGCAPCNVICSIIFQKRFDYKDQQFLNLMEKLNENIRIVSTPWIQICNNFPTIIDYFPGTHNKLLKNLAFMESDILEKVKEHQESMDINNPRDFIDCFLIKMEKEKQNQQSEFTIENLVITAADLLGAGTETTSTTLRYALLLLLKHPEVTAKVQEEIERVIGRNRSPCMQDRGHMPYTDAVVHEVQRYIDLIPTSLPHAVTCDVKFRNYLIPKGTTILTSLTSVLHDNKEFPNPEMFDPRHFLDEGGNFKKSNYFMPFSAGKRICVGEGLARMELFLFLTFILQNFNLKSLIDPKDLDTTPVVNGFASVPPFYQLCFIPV
Phosphatidylinositol 4,5-bisphosphate 3-kinase catalytic subunit gamma isoform, sequence (P48736 whole entry, canonical isoform): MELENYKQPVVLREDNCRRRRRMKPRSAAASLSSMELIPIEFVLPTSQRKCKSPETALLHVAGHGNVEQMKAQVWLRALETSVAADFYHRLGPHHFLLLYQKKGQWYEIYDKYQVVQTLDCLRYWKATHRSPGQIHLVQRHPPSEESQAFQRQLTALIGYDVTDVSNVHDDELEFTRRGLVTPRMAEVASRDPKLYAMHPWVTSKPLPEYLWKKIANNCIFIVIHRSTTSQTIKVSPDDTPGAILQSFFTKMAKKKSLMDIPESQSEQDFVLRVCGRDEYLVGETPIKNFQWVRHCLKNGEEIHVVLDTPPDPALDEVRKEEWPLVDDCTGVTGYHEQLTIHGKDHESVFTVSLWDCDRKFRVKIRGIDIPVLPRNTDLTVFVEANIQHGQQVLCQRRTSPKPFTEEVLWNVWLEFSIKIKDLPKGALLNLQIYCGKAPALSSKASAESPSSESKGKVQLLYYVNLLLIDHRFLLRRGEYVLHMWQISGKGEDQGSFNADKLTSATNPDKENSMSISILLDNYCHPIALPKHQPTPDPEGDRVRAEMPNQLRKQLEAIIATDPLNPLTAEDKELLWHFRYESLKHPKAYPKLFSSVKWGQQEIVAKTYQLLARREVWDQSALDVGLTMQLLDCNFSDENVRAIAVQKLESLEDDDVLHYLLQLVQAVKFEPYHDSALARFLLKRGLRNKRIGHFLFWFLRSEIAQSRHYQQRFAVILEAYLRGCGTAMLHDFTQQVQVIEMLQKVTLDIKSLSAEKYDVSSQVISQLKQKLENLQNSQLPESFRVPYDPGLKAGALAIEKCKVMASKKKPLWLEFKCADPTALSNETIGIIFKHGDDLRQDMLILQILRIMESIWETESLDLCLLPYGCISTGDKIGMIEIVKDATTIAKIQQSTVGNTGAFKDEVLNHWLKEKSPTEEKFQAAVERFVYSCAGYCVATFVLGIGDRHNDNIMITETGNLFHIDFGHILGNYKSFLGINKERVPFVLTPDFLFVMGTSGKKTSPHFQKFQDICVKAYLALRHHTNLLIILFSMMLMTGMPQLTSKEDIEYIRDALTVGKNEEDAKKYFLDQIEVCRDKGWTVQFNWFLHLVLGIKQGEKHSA
PI3-kinase p110-alpha/p85-alpha (Homo sapiens, UniProt P42336, H1047R), sequence (P42336 whole entry H1047R, looked up): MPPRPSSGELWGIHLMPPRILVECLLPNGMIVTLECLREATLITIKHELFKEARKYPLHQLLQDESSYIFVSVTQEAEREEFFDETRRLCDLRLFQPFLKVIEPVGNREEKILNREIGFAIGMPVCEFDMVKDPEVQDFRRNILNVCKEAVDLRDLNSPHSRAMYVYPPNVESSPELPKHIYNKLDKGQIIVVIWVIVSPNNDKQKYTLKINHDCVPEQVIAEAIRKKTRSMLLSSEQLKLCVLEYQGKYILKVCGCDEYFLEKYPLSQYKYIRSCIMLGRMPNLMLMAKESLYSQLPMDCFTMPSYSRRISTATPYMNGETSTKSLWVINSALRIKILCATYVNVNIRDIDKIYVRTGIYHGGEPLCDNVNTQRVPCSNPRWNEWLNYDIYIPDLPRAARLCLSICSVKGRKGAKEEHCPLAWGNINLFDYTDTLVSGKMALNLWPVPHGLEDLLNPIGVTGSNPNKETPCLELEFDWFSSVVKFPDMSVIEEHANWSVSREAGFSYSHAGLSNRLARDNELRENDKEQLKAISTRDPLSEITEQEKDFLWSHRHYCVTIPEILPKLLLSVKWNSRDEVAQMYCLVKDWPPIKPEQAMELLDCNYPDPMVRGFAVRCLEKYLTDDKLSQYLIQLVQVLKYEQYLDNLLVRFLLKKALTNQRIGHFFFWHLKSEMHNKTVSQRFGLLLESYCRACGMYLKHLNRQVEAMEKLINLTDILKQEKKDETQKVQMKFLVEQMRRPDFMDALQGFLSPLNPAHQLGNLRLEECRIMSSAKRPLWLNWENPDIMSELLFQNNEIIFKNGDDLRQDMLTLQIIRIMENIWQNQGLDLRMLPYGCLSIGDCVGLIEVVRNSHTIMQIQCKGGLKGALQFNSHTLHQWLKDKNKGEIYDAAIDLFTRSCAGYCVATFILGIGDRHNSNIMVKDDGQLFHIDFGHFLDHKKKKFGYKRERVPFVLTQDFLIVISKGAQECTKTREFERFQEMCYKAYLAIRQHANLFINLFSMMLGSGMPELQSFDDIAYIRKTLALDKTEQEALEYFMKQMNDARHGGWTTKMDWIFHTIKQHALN
Phosphatidylinositol 4,5-bisphosphate 3-kinase catalytic subunit alpha isoform, sequence (P42336 whole entry, the tested form may be a part, canonical isoform): as the sequence (P42336 whole entry H1047R, looked up) above, with R1047H counted along it
PI3K p110 beta/p85 alpha, sequence (P27986 whole entry): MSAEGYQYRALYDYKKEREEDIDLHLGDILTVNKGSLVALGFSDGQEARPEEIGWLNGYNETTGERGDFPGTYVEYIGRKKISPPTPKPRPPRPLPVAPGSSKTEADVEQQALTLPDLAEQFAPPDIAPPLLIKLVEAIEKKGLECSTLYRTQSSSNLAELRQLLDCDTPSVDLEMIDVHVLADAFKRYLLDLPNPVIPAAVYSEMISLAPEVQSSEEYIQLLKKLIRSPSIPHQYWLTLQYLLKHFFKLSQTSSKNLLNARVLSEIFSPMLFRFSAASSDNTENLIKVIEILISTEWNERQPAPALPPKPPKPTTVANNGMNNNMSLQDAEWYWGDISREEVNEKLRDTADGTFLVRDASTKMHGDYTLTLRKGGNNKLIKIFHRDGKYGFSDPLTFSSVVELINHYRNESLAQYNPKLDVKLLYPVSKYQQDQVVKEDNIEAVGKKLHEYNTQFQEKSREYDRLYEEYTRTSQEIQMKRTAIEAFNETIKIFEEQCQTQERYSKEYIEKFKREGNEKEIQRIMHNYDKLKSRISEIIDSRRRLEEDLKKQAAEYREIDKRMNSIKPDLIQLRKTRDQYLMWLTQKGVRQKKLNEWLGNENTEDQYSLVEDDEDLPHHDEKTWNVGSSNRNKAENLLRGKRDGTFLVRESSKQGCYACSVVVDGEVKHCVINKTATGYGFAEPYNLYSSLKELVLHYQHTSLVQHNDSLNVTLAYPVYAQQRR
PI3K p110 beta/p85 alpha, sequence (P42338 whole entry): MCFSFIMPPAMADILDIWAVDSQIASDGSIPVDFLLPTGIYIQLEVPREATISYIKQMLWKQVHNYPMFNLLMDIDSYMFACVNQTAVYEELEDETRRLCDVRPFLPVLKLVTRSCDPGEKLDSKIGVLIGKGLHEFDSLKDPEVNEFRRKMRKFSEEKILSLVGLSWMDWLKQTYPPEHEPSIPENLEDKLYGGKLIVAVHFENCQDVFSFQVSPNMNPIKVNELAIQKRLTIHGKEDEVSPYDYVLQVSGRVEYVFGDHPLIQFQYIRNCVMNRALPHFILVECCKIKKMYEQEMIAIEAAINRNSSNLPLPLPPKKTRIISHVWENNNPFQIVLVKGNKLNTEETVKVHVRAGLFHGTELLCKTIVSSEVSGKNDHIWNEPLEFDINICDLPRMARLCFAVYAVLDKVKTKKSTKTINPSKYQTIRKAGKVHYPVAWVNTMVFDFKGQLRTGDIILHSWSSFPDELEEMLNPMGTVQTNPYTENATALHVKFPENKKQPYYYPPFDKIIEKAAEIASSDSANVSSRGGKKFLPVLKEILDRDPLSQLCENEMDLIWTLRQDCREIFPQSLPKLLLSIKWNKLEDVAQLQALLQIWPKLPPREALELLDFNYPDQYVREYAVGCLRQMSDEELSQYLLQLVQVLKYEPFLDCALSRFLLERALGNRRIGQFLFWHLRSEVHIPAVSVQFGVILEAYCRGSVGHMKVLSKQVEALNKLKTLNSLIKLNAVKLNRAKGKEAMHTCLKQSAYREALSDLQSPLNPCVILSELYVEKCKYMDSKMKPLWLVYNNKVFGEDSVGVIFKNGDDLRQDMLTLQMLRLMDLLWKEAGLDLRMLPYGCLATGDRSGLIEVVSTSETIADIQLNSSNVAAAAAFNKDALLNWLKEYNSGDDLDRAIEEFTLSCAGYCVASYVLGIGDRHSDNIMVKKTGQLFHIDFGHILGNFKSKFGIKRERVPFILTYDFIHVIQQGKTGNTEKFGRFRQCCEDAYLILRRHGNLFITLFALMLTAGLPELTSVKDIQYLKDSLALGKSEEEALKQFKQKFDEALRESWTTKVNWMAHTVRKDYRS
PI3-kinase p110-alpha/p85-alpha (Homo sapiens, UniProt P42336), sequence (P27986 whole entry): as the sequence (P27986 whole entry) above
PI3-kinase p110-alpha/p85-alpha (Homo sapiens, UniProt P42336), sequence (P42336 whole entry): as the sequence (P42336 whole entry H1047R, looked up) above, with R1047H counted along it

For `COc1ncc2cc1NS(=O)(=O)c1cccc(c1)C(=O)NCc1cncc(c1)-c1cnc3ccc-2cn13`, which remaining at 0.25 h, 0.5 µM [1] is on record?
The remaining at 0.25 h, 0.5 µM was 100%.

What about the GI50 (HCT-116) of the same compound?
The GI50 was 22.8 nM.

And the Tmax [2]?
Its Tmax is 0.5 h.

And the pKi [3]?
The pKi was 9.85.

And the pIC50 [4]?
The pIC50 was 9.10.

And the pIC50 (Cytochrome P450 2C19)?
Its pIC50 is < 4.52.

What about the pKi [5] of the same compound?
Its pKi is 9.01.

And the half-life [6]?
The half-life was 2.59 h.

What about the pKi [7] of the same compound?
Its pKi is 9.80.

What about the pKi [8] of the same compound?
Its pKi is 10.00.

What about the pEC50 [9] of the same compound?
The pEC50 was 9.08.

What about the AUC(0-inf) [10] of the same compound?
Its AUC(0-inf) is 4.48 µg·h/mL.

And the GI50 (HT-29)?
The GI50 was 8.2 nM.

What about the pKi (PI3K p110 beta/p85 alpha) of the same compound?
Its pKi is 9.03.

What about the Selectivity ratio (Homo sapiens [11]) of the same compound?
The Selectivity ratio was 6.

What about the pEC50 [12] of the same compound?
Its pEC50 is 9.04.

What about the Vd [13] of the same compound?
The Vd was 5.98 L/kg.

What about the clearance [14] of the same compound?
Its clearance is 1.89 L/h/kg.

What about the pKi [15] of the same compound?
The pKi was 10.22.

And the pEC50 [16]?
Its pEC50 is 9.85.

What about the Ratio IC50 (Homo sapiens [17]) of the same compound?
Its Ratio IC50 is 4.1.
